In ChEMBL document CHEMBL4396895, “Identification and Optimization of Novel Cathepsin C Inhibitors Derived from EGFR Inhibitors” (J Med Chem, 2019):
The source made the active and inactive calls. The calls are words filed in the database; no cut-off is given here.

Experiments:
[1] = molecular target: T1, Epidermal growth factor receptor (Homo sapiens, UniProt P00533); test: Inhibition of EGFR (unknown origin) up to 10 uM using biotin-labelled peptide as substrate preincubated for 2 hrs followed by substrate addition and measured after 30 mins by HTRF FRET assay
Summary of the method: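 EGFR WT was used at 0.1 nM final in 50 mM HEPES pH 7.0, 0.02% NaN3, 0.01% BSA, 0.1 mM orthovanadate, 10 mM MgCl2, 2.5 mM DTT, 6.25 nM SEB. It was preincubated with compound for 2 h. Biotin-peptide (1.4 μM) and ATP (20 μM) were then added for 30 min at RT. Read-out was HTRF/TR-FRET (Ex 320, Em 615/665 nm) with a sigmoidal curve fit.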

[2] = Intrinsic clearance in mouse liver microsomes assessed per mg protein measured after 60 mins in presence of NADPH by LC-MS/MS analysis; type: ADME, Microsome; details: read-out: CLH
[3] = Intrinsic clearance in human liver microsomes assessed per mg protein measured after 60 mins in presence of NADPH by LC-MS/MS analysis; type: ADME, Microsome; details: read-out: CLH
[4] = molecular target: T2, Dipeptidyl peptidase 1 (Homo sapiens, UniProt P53634); test: Inhibition of CatL-activated recombinant human C-terminal His10-tagged cathepsin C (25 to 463 residues) expressed in mouse myeloma cells using Gly-Phe-AFC as substrate preincubated for 3 hrs followed by substrate addition and measured after 60 mins; type: cell-free
Summary of the method: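 Activated rhCatC was diluted to 4.4 nM in 25 mM MES, 50 mM NaCl, 5 mM DTT, 0.01% Triton X-100, pH 6.0. It was preincubated with compound (added in 10% DMSO) for 3 h at RT. Gly-Phe-AFC was then added to 100 μM final and read as fluorescence after 60 min. IC50 came from a sigmoidal nonlinear fit; values are means of at least two experiments.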

[5] = molecular target: T1, Epidermal growth factor receptor; test: Inhibition of EGFR (unknown origin) using biotin-labelled peptide as substrate preincubated for 2 hrs followed by substrate addition and measured after 30 mins by HTRF FRET assay
[6] = Intrinsic clearance in rat liver microsomes assessed per mg protein measured after 60 mins in presence of NADPH by LC-MS/MS analysis; type: ADME, Microsome; details: read-out: CLH
[7] = molecular target: T2, Dipeptidyl peptidase 1; test: Inhibition of cathepsin C in human U937 cells using H-Gly-Phe-AFC as substrate preincubated for 4 hrs followed by substrate addition and measured after 60 mins; type: cell-based
Summary of the method: (§1)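 THP1 or U937 cells, grown in RPMI 1640 with 10% FBS, were seeded at 1.0 × 10^6/mL. They were preincubated with threefold serial dilutions of compound for 4 h at 37 °C. H-Gly-Phe-AFC was then added from a 100 μM solution and fluorescence was read after 60 min at 37 °C. Values are means of at least two experiments.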

[8] = molecular target: Cathepsin B (Homo sapiens, UniProt P07858); test: Inhibition of recombinant human C-terminal polyhistidine-tagged cathepsin B (Arg18 to Ile339 residues) expressed in HEK293 cells using Z-Leu-Arg-AMC as substrate preincubated for 30 mins followed by substrate addition and measured after 30 mins
Summary of the method: (§2)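 Recombinant human cathepsin was preincubated with compound for 30 min at RT, then reacted with substrate for 30 min. CatB and CatL were read with Z-Leu-Arg-AMC (Ex 380/Em 460 nm). CatS was read with MCA-Arg-Pro-Lys-Pro-Val-Glu-Nva-Trp-Arg-Lys(DNP)-NH2 (Ex 320/Em 405 nm). E-64 served as inhibitor control.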

[9] = molecular target: Cytochrome P450 3A4 (Homo sapiens, UniProt P08684); test: Inhibition of CYP3A4 (unknown origin); type: ADME
Summary of the method: (§3)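 Tested against recombinant human cytochrome P450 isoforms 1A2, 2D6, 3A4, 2C9 and 2C19.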

[10] = molecular target: Cytochrome P450 2C9 (Homo sapiens, UniProt P11712); test: Inhibition of CYP2C9 (unknown origin); type: ADME; summary of the method: as §3
[11] = molecular target: Procathepsin L (Homo sapiens, UniProt P07711); test: Inhibition of recombinant human C-terminal His6-tagged cathepsin L (Glu113 to Val333 and Ala114 to Val333 residues) expressed in mouse myeloma cells using Z-Leu-Arg-AMC as substrate preincubated for 30 mins followed by substrate addition and measured after 30 mins; summary of the method: as §2
[12] = molecular target: T3, Cytochrome P450 1A2 (Homo sapiens, UniProt P05177); test: Inhibition of CYP1A2 (unknown origin); type: ADME; summary of the method: as §3
T3 sequence (P05177 whole entry): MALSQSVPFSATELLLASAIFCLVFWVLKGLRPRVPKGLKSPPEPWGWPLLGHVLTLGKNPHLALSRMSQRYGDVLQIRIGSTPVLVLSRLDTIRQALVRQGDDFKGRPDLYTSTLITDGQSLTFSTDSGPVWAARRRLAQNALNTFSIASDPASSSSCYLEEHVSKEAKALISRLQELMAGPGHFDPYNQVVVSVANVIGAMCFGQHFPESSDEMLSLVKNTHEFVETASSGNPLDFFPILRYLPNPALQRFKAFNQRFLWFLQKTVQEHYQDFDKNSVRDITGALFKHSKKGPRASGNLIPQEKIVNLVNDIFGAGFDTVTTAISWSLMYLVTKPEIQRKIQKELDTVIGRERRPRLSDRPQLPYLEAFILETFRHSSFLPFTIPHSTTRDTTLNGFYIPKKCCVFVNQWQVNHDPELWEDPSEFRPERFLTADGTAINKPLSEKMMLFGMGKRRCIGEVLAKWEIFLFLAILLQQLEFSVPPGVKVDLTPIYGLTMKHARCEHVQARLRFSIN

[13] = molecular target: Cathepsin S (Homo sapiens, UniProt P25774); test: Inhibition of recombinant human C-terminal polyhistidine-tagged cathepsin S (Met1 to Ile331 residues) expressed in HEK293 cells using MCA-Arg-Pro-Lys-Pro-Val-Glu-NVAL-Trp-Arg-Lys(DNP)-NH2 as substrate preincubated for 30 mins followed by substrate addition and measured after 30 mins; summary of the method: as §2
[14] = molecular target: Cytochrome P450 2C19 (Homo sapiens, UniProt P33261); test: Inhibition of CYP2C19 (unknown origin); type: ADME; summary of the method: as §3
[15] = molecular target: T2, Dipeptidyl peptidase 1; test: Inhibition of cathepsin C in human THP1 cells using H-Gly-Phe-AFC as substrate preincubated for 4 hrs followed by substrate addition and measured after 60 mins; type: cell-based; summary of the method: as §1
[16] = molecular target: Cytochrome P450 2D6 (Homo sapiens, UniProt P10635); test: Inhibition of CYP2D6 (unknown origin); type: ADME; summary of the method: as §3
[17] = test system: Mus musculus; test: Protection against C57BL/6 mouse model of caerulein-induced acute pancreatitis assessed as reduction in CatC activity at 20 mg/kg, po pretreated twice daily for 6 days followed by caerulein-challenge at 1 hr interval for 8 hrs and measured 1 hr post-last caerulein-challenge
[18] = test system: Mus musculus; test: Protection against C57BL/6 mouse model of caerulein-induced acute pancreatitis at 20 mg/kg, po pretreated twice daily for 6 days followed by caerulein-challenge at 1 hr interval for 8 hrs and measured 1 hr post-last caerulein-challenge by H and E staining-based histological analysis

SMILES	inhibition [1]	microsomal CLint [2] [µL/min/mg]	microsomal CLint [3] [µL/min/mg]	IC50 [4] [µM]	IC50 [5] [µM]	microsomal CLint [6] [µL/min/mg]	IC50 [7] [µM]	IC50 [8] [µM]	IC50 [9] [µM]	IC50 [10] [µM]	IC50 [11] [µM]	IC50 [12] [µM]	IC50 [13] [µM]	IC50 [14] [µM]	IC50 [15] [µM]	IC50 [16] [µM]	Activity [17]	Activity [18]
C=CC(=O)Nc1cccc(Oc2nc(Nc3ccc(N4CCN(C)CC4)cc3OC)ccc2Cl)c1	inactive	26.3	5.4	0.81	> 10	39.7	0.537 to 0.538											
C=CC(=O)Nc1cc(Oc2nc(Nc3ccc(N4CCN(C)CC4)cc3OC)ccc2N2CCOCC2)ccc1C	inactive	4	1.9	0.059 to 0.0593		10	0.0059	3 to 10	> 10	> 10	> 10	> 10	> 10	> 10	0.0039	> 10		
C=CC(=O)Nc1cc(Oc2nc(Nc3ccc(N4CCN(C)CC4)cc3OC)ccc2N2CCCC2)ccc1C	inactive	26.7	4.3	0.044		23.1	0.0408	3 to 10	> 10	> 10	3 to 10	8.75	> 10	9.91	0.0123	> 10		
N#Cc1ccc(-c2ccc(C[C@@H](C#N)NC(=O)C3(N)CCOCC3)cc2)cc1																	Active	Active
